Screens as filed in PubChem.
ATG4B inhibitor: ATG4B (human) cysteine protease inhibition; Q9Y4P1; ATG4B cleavage of LC3-PLA2, NBD-HPC fluorescence, 1 h; inhibition, % at 8.33 µM; hit rate 0.51% among 340,000; AID 504462; in the data active = inhibition above about 40%
Target sequence (Q9Y4P1 whole entry, looked up): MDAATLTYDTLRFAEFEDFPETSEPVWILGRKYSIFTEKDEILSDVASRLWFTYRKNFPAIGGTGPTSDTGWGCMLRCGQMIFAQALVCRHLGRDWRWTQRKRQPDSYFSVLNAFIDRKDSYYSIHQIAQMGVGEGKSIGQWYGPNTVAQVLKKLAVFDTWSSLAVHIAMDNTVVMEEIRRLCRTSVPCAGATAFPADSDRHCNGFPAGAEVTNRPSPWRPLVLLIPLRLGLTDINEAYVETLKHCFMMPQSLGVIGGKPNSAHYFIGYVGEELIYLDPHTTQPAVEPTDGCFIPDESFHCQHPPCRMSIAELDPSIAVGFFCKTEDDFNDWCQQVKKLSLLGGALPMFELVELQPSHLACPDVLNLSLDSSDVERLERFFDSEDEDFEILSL
HKDC1 inh: inhibitors of human hexokinase HKDC1. hit rate 0.16% among 340,000. recombinant HKDC1, G6PDH/diaphorase resazurin coupled fluorescence. inhibition, % at 20 µM. Q2TB90;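 active = inhibition above about 35% when tested at 20 µM, limit read from the data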;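 note: plate controls were DMSO wells with enzyme for no effect and DMSO wells lacking enzyme for full effect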
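Test system: recombinant HKDC1 (HK5) hexokinase enzyme, produced in-house; Amount: enzyme 5 µg/mL final; Buffer or medium: Tris pH 8.0 buffer with MgCl2, Tween-20, BSA, BME; Reagent: glucose and ATP substrates; Doses: 20 µM test compound, 1% DMSO; Incubation: 90 min reaction incubation at room temperature, dark; Detection: resorufin fluorescence at 613 nm.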
PfG6PD inh: PfG6PD (Plasmodium falciparum) enzyme inhibition. PfGluPho enzyme, NADPH resazurin-diaphorase fluorescence. inhibition, % at 20 µM. hit rate 0.78% among 350,000. AID 504690;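 active = inhibition reaching at least a set limit at 20 µM in the primary screen, cut at about 59% in these data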;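 note: 0% = DMSO wells with substrate and 100% = DMSO wells lacking glucose-6-phosphate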
PKA-R2B act: activators of human PKA-R2B complex; P22694+P31323; PKA-R2B holoenzyme dissociation, Cy5-IP20 fluorescence polarization; R2B truncated from residue 108, S112A mutant; 0% DMSO only, 100% 113 µM cGMP; activation, % at 11.4 µM; hit rate 0.079% among 340,000; AID 504700;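 active = activation above a cutoff set at the mean over all compounds plus 3 SD, cut at about 18% in these data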;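 note: higher means more holoenzyme dissociation and a rise in polarization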
T cell modulator: T cell immune modulators affecting CD8 T cell-vesicle binding; 2C CD8+ T cell-vesicle binding, flow cytometry; active compounds read low; response (vesicle binding), % at 7 µM; hit rate 0.068% among 330,000; AID 2052;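 active = response, share of CD8 T cells binding vesicles, and their 90th percentile fluorescence all below set limits, cut at about 80% in these data, passing the limit was not always enough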;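 note: values below 100% mean blocked vesicle binding to the CD8+ T cells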
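Incubation: binding step 1.5 h, 37 °C, antibody labelling 20 min, ice; system: murine 2C transgenic CD8+ T lymphocytes; technique: cytometric PE anti-B7-1 and Alexa647 anti-CD8 signals after 1% paraformaldehyde fixation; also added: QL9-charged Drosophila Ld/ICAM-1/B7-1 vesicles; control set: naked versus QL9-loaded vesicles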
PKA-R1A activ: activates the PKA-R1A holoenzyme complex. PKA-R1A dissociation, Cy5-IP20 fluorescence polarization; scaled: DMSO 0%, 113 µM cGMP 100%. AID 504707. P00514+P68181. hit rate 0.083% among 340,000. activation, % at 11.4 µM;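 active = percent activation above the mean of all tested compounds plus 3 SD, cut at about 19% in these data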;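 note: higher means more PKAc released from R1A so a rise in polarization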
ATG4B conf: confirmation of human ATG4B inhibitors; ATG4B protease fluorescent substrate cleavage assay; inhibition, % at 8.33 µM; hit rate 92% among 320; shares compounds with ATG4B inhibitor; in the data active = inhibition above about 39%
PLA2 ctr: PLA2 (human) inhibition in ATG4B counter-screen; hit rate 66% among 1,600; shares compounds with ATG4B inhibitor; inhibition, % at 8.33 µM; purified PLA2, NBD-C6-HPC fluorescence, 45 min; in the data active = inhibition above about 50%
Target sequence (P04054 whole entry, looked up): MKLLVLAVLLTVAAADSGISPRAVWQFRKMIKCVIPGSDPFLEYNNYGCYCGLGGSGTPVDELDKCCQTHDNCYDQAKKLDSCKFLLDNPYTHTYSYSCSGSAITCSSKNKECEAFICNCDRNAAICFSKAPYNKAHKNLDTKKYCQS
PfG6PD confirm: PfG6PD inhibition, single-dose confirmed. shares compounds with PfG6PD inh. hit rate 34% among 2,400. inhibition, % at 20 µM. recombinant PfGluPho, NADPH-diaphorase-resazurin fluorescence. AID 504753;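 active = inhibition of at least 50% at 20 µM in any single replicate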;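 note: 0% = DMSO with substrate and 100% = DMSO lacking glucose-6-phosphate substrate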
Diaph ctr 10uM: counter-screen for P. falciparum G6PD inhibitors: diaphorase inhibitors, oxidizers; shares compounds with PfG6PD inh; diaphorase-coupled resazurin reduction, fluorescence, NADPH 10 uM; inhibition, % at 20 µM; hit rate 39% among 820; AID 504862;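 active = average inhibition reaching 50% or more with the compound at 20 µM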;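 note: resorufin red fluorescence formed as diaphorase reduces resazurin using NADPH; 0% = DMSO with enzyme and 100% = DMSO without enzyme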
Diaph ctr 30uM: diaphorase inhibition or oxidation at 30 uM NADPH; shares compounds with PfG6PD inh; Diaphorase/resazurin coupled assay, resorufin fluorescence; inhibition, % at 20 µM; hit rate 29% among 820; AID 504863;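 active = inhibition averaging 50% or more, tested at 20 µM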;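 note: 0% = DMSO with enzyme and 100% = DMSO wells lacking diaphorase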
* = called active by the depositor; / = not tested or not shown. A selection: hits, their analogues and other compounds. The true share with any hit is near 1.6%.

SMILES	ATG4B inhibitor	HKDC1 inh	PfG6PD inh	PKA-R2B act	T cell modulator	PKA-R1A activ	PLA2 ctr	PfG6PD confirm	others
C=C1C(=O)O[C@@H]2C[C@@H](C)[C@@H]3C=CC(=O)[C@@]3(C)[C@@H](OC(=O)CC(=O)O[C@H]3[C@@H]4C(=C)C(=O)O[C@@H]4C[C@@H](C)[C@@H]4C=CC(=O)[C@]43C)[C@H]12	19.6	16.2	68.2*	-2.4	303.8	9.0	/	55.9*	Diaph ctr 10uM=-6.4;Diaph ctr 30uM=-2.9
CC1=C(C)CC2(C(=O)NC(=S)NC2=O)C(C)C1 (configuration not stated)	-3.4	-1.1	10.1	0.2	/	-1.2	/	/
Clc1ccc(COC(Cn2ccnc2)c2ccc(Cl)cc2Cl)cc1 (configuration not stated)	7.5	5.7	14.7	1.9	94.0	-4.8	/	/
Cc1nc2c(=O)n(C)c(=O)nc-2n(C)n1	82.5*	17.5	120.2*	13.7	202.9	1.0	-8.6	109.2*	ATG4B conf=25.3;Diaph ctr 10uM=98.3*;Diaph ctr 30uM=102.4*
N[C@@H]1CCCC[C@H]1N.O=C(O)C(=O)O.[Pt]	/	/	/	/	679.1	/	/	/
CCCN1CCc2cccc3c2[C@H]1Cc1ccc(O)c(O)c1-3	-4.9	1.5	86.2*	-12.5	135.5	-9.9	/	82.4*	Diaph ctr 10uM=28.1;Diaph ctr 30uM=10.7
C[C@]12CC[C@@H]3c4ccc(O)c(O)c4CC[C@H]3[C@@H]1CC[C@@H]2O	3.2	1.4	99.7*	1.2	/	3.9	/	93.2*	Diaph ctr 10uM=8.4;Diaph ctr 30uM=22.7
Cc1c2cnn(CC(=O)N3CCC4(CC3)OCCO4)c(=O)c2c(C)n1Cc1ccccc1Cl	-2.5	4.4	-1.1	-5.3	176.9	-7.6	/	/
CC1=NN=C(c2ccc(N)cc2)c2cc3c(cc2C1)OCO3	4.6	14.5	44.2	-8.2	175.4	7.5	/	9.3
CCOC(=O)C(O)(c1ccc(NC(=O)c2ccc(Cl)c(Cl)c2)cc1)C(F)(F)F (configuration not stated)	-10.7	-0.9	62.4*	0.5	341.4	4.1	/	-27.4
CN(C)c1ccc(C=C2C(=O)NC(=S)NC2=O)cc1	-11.9	-4.2	68.8*	-8.4	/	5.9	/	41.0
COC(=O)C1=C(c2ccc(F)cc2OCc2ccccc2)C[C@@H]2CC[C@H]1N2C(=O)NCc1ccccc1Br	64.2*	0.9	6.9	-5.8	226.4	-7.5	79.5*	/
Nc1ccc2c3c(cccc13)-c1ccccc1-2	-3.2	7.3	79.5*	0.4	/	-6.3	/	81.7*	Diaph ctr 10uM=-15.6;Diaph ctr 30uM=-7.6
Clc1ccc(C(c2ccc(Cl)cc2)n2cc[n+](CC(OCc3ccc(Cl)cc3Cl)c3ccc(Cl)cc3Cl)c2)cc1 (configuration not stated)	45.0*	1.0	54.2	13.2	918.8	-2.3	90.3*	/
COc1ccc2c(c1O)-c1c(OC)c(OC)cc3c1[C@H](C2)N(C)CC3	0.6	1.4	-7.0	5.6	100.3	4.2	/	/
Fc1ccc(NC(=S)N2Cc3ccccc3-n3nncc3C2)cc1	/	/	4.9	6.7	/	-2.0	/	/
COc1ccc(-n2c(/C=C/c3ccc(O)c(O)c3)nc3ccccc3c2=O)cc1	49.4*	10.3	9.3	-8.0	545.7	-7.9	51.6*	/
CN(C)c1ccc(C=C2C(=O)NC(=O)NC2=O)cc1	-5.4	-6.1	26.3	-11.2	/	5.3	/	/
NC(N)=N/N=C/c1ccc(N(c2ccccc2)c2ccccc2)cc1	53.2*	-0.1	3.9	0.5	96.2	-0.6	65.5*	/
O=C1C(=O)c2ccccc2-c2ccccc21	84.8*	30.8	116.8*	1.5	545.1	-8.8	-5.4	97.0*	ATG4B conf=27.1;Diaph ctr 10uM=88.4*;Diaph ctr 30uM=89.7*
C[C@]12CC[C@H]3[C@@H](CCC4=CC(=O)CC[C@@H]43)[C@@H]1CC[C@@H]2O	-2.5	0.3	1.9	-0.5	187.4	4.6	/	/
Cc1c(C(=O)Nc2ccccc2)c2cc(O)ccc2n1Cc1ccccc1	-13.1	-0.2	15.1	-3.1	301.8	-5.2	/	/
COC(=O)C1=C(c2cccc(OCc3ccccc3)c2)C[C@@H]2CC[C@H]1N2C(=O)NCc1ccccc1OC	8.3	2.8	-1.7	-1.9	722.5	-5.7	/	/
CC1(O)CCN2C(=O)CCc3cccc1c32 (configuration not stated)	4.1	1.5	24.0	9.1	714.5	-1.7	/	/
C/C(=N\N1CCCCC1c1cccnc1)c1c(O)n(C2CCCCC2)c(=S)[nH]c1=O (configuration not stated)	43.4*	-3.6	-3.2	3.8	238.6	-0.1	36.6	/
SMILES	ATG4B inhibitor	HKDC1 inh	PfG6PD inh	PKA-R2B act	T cell modulator	PKA-R1A activ	PLA2 ctr	PfG6PD confirm	others
O=c1c2ccccc2nc(/C=C/c2ccccc2F)n1-c1ccccc1O	61.6*	1.2	43.7	-5.2	232.7	-9.0	70.3*	/
CCc1ccc(-c2nn(Cc3ccccc3)cc2C=O)cc1	67.5*	-5.9	14.1	-7.1	156.0	-8.4	83.3*	/
O=C1C(=O)c2cccc3cccc1c23	4.6	11.2	0.1	-0.5	241.9	-0.4	/	/
Oc1ccc(O)c2c1C1(Cl)C(Cl)=C(Cl)C2(Cl)C1(Cl)Cl	17.6	-1.8	73.3*	7.0	/	-4.4	/	12.4
COc1ccc(NC(=O)C2C3CCC(O3)C2C(=O)O)c(OC)c1 (configuration not stated)	-3.1	1.6	21.7	-2.1	200.3	-6.7	/	/
COC(=O)C12CCc3c(ccc4cc(OC)ccc34)C1=CC(=O)C2 (configuration not stated)	-4.7	0.1	71.3*	-0.7	/	-6.7	/	28.1
CCOc1ccccc1C1SCC(=O)Nc2c1c(=O)[nH]n2C(CC)CC (configuration not stated)	-13.7	-4.3	18.2	-9.8	324.8	0.5	/	/
O=C(O)CCC(=O)NCCC1=c2ccccc2=N/C1=C\c1c(O)n(Cc2ccc(F)cc2)c(=S)[nH]c1=O	6.3	8.7	41.6	7.7	840.9	-7.2	/	/
CCCCn1c(O)c(/C(CC)=N/N2CCCCC2c2cccnc2)c(=O)[nH]c1=S (configuration not stated)	12.5	-2.3	-8.7	-5.5	0.0	-10.9	/	/
